Results of several laboratories.
Compare with care: the assays were run in different laboratories.

SMILES | cell line | read-out | technique | time | endpoint | result
C=CC(=O)N1CCC[C@@H](n2nc(-c3ccc(Oc4ccccc4)cc3)c3c(N)ncnc32)C1 | Z-138 | cell growth or viability | ATP luminescence | 72 h | GI50 | 17200 nM
CC[C@@H]1C=CC(=O)O[C@@H]1C[C@@H](OC)[C@H](C)[C@H](OC)[C@@H](C)Cc1ccc(F)cc1 | OVCAR-5 | cell growth or viability | MTT | 48 h | GI50 | 784 nM
CC#CC(=O)N1CC[C@@H](n2cc(-c3ccc(Oc4c(F)cccc4F)cc3)c3c(N)n[nH]c(=O)c32)C1 | Granta-519 | cell growth or viability | ATP luminescence | 72 h | GI50 | 2690 nM
COc1cc(Nc2nccc(-c3cnn4nc(OC)ccc34)n2)cc(C(F)(F)F)c1 | BEN | cell growth or viability | ATP luminescence | – | IC50 | > 3000 nM
COc1ccc(S(=O)(=O)Nc2ccc3oc(-c4ccc(NC(=O)c5cccc(C)c5[N+](=O)[O-])cc4)nc3c2)cc1 | DLD-1 | colony formation | – | – | EC50 | 16 µM
C[C@]12CC[C@@H]3c4ccc(O)cc4CC[C@H]3[C@@H]1CC[C@@H]2O | Capan-2 | cell growth or viability | ATP luminescence | 72 h | EC90 | 150 µM
CC[C@@H]1C=CC(=O)O[C@@H]1C[C@@H](O)[C@H](C)[C@H](OC)[C@@H](C)Cc1ccccc1 | OVCAR-5 | cell growth or viability | MTT | 48 h | GI50 | 57.5 nM
CC/C(=C(\c1ccccc1)c1ccc(OCCN(C)C)cc1)c1ccccc1 | Capan-2 | cell growth or viability | ATP luminescence | 72 h | EC90 | 25.8 µM
COc1ccc(-c2ccc(-c3ccc(C(=N)N)nc3)s2)cc1Cl | OVCAR-5 | cell growth or viability | SRB | – | GI50 | 1860 nM
